Screens deposited in PubChem BioAssay by several laboratories.
Most compounds without a hit are left out; they make up all but 1.5% or so of the library.
PKD1 inh: inhibitors of human PKD1 kinase | Q15139 | PKD1 kinase fluorescence polarization assay | inhibition, % (concentration not given with the values) | 200,000 compounds, 0.056% hits | AID 797; in the data active = inhibition above about 50%
p97 ATPase inh: blocks human p97 ATPase activity; recombinant p97 ATPase, Kinase-Glo ATP luminescence, 3 h; AID 1481; 220,000 compounds, 0.42% hits; P55072; inhibition, % at 8 µM; in the data active = inhibition above about 15%;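 note: 0% = DMSO vehicle and 100% = wells lacking enzyme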
PP1 counter: counter-screen for PP5 inhibitors: inhibitors of human PP1-alpha; inhibition, % at 6.7 µM; P62136; 320,000 compounds, 0.9% hits; purified PP1alpha, OMFP fluorescence; AID 2235;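 active = inhibition above the mean inhibition of all tested compounds plus 3 SD, computed separately for each screening campaign, cut at about 15% in these data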
Target sequence (P62136 whole entry, looked up): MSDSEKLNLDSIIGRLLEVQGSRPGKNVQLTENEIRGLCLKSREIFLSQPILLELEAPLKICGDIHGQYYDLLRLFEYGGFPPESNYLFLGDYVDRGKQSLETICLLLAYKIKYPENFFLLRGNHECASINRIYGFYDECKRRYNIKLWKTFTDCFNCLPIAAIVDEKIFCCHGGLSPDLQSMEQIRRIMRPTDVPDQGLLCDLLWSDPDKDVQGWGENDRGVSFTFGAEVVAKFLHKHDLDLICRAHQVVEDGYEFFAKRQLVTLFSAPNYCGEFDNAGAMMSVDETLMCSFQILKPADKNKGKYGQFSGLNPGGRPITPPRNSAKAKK
PP5 primary: PP5 (human) phosphatase inhibition; P53041; purified PP5c, OMFP substrate fluorescence; inhibition, % at 6.7 µM; 320,000 compounds, 0.18% hits; AID 1987;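 active = inhibition above the campaign's mean inhibition across all tested compounds plus 3 SD, cut at about 9.5% in these data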;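 note: 0% = DMSO only and 100% = 100 µM cantharidin control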
RBBP9 inhibitor: blocks human serine hydrolase RBBP9; 220,000 compounds, 0.2% hits; AID 1515; O75884; inhibition, % at 7.94 µM; recombinant RBBP9, FP-Rh probe fluorescence polarization;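 active = inhibition above the campaign mean of all tested compounds plus 3 SD, cut at about 14% in these data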;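 note: plate controls were DMSO wells with RBBP9 for no effect and wells lacking RBBP9 protein for full effect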
Target sequence (O75884 whole entry, looked up): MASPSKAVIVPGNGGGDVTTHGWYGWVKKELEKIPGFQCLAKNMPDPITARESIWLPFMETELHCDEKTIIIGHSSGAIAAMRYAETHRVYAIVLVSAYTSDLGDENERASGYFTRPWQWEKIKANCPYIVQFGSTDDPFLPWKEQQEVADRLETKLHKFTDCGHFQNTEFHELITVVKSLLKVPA
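system = RBBP9 protein | input = RBBP9 at 2.5 µM in dispensed solution, before mixing | measured by = fluorescence polarization (mP), excitation 525 nm, emission 598 nm | incubation = enzyme-compound preincubation 30 min, then probe labeling 45 min, 25 °C | buffer or medium = Tris-NaCl-Pluronic buffer, pH 8.0 | compound = single dose 7.94 µM | also added = FP-Rh probe, 375 nM dispensing solution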
Hsp70 activator: transcriptional activators of Hsp70; HeLa Hsp70 promoter luciferase reporter, luminescence; scaled: vehicle 0, proteasome-inhibitor control 100%; activation, % at 10 µM; 200,000 compounds, 0.04% hits;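 active = activation above the mean across all tested compounds plus 3 SD, cutoff set per campaign, cut at about 5.5% in these data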;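 note: 100% = MG132 at 30 µM as the positive control and 0% = DMSO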
PP1 confirm: confirmation of human PP1 phosphatase inhibitors; shares compounds with PP1 counter; purified PP1alpha, OMFP substrate fluorescence; inhibition, % at 6.7 µM; 1,900 compounds, 52% hits;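 active = mean PP1 inhibition above a set limit taken from the earlier primary screen, cut at about 15% in these data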
PP5 inh counter: PP5 phosphatase inhibition, counter-screen for PP1 inhibitors; shares compounds with PP1 counter; purified PP5c, OMFP fluorescence; inhibition, % at 6.7 µM; 1,900 compounds, 4% hits; AID 2360;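 active = mean PP5 inhibition over triplicate wells above about 9.5% taken from the earlier PP1 screen, limit read from the data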
An asterisk follows results filed as active; nt = no result shown.

SMILES	PKD1 inh	p97 ATPase inh	PP1 counter	PP5 primary	RBBP9 inhibitor	Hsp70 activator	PP1 confirm	PP5 inh counter
Cc1ccc(C(=O)NCCCN2CCOCC2)cc1Cl	nt	nt	18*	-4	nt	nt	-5	-4
CC1(C)S[C@@H]2[C@H](NC(=O)COc3ccccc3)C(=O)N2C1C(=O)OCC1CCCCC1 (stereo partly specified)	nt	nt	-12	7	nt	nt	nt	nt
NS(=O)(=O)c1ccc(CNc2nc(-c3cccnc3)nc3ccccc23)cc1	nt	nt	-1	1	nt	nt	nt	nt
Cn1c(=O)[nH]c2c(Cl)nccc21	nt	3	0	-1	-4	nt	nt	nt
Cc1ccc(C(c2cc(Cl)c3cccnc3c2O)N2CCN(C)CC2)cc1 (stereo unspecified)	nt	nt	27*	5	nt	nt	11	-3
O=C(CSc1nccc(=O)[nH]1)Nc1ccc(Oc2ccccc2)cc1	nt	nt	-1	-2	nt	nt	nt	nt
CC1CCc2c(sc3nc(CN4CCOCC4)nc(N4CCc5ccccc5C4)c23)C1 (stereo unspecified)	1	2	21*	4	-3	0	10	-4
O=C(c1c(F)cccc1F)N1CCC(n2nnc3cc(C(F)(F)F)ccc32)CC1	2	-5	4	2	-4	0	nt	nt
CCn1c(=O)[nH]c(=O)c2c(N)c(C(=O)c3ccccc3OC)sc21	-1	8	-2	-1	6	0	nt	nt
O=C(Nc1cccc([N+](=O)[O-])c1)c1cc2ccccc2cc1O	nt	12	23*	1	-5	nt	19*	-1
COc1ccc(NS(=O)(=O)c2ccc3c(c2)[C@H]2C=CC[C@H]2[C@@H](c2ccc(C(=O)O)cc2)N3)cc1	nt	nt	19*	3	nt	nt	6	-2
O=C(CCl)Nc1ccccc1C(=O)Nc1ccc2c(c1)OCO2	nt	6	-1	-2	-4	nt	nt	nt
O=C(COc1ccccc1)Nc1nnc(-c2ccccc2Cl)o1	nt	nt	23*	3	nt	nt	20*	-5
COc1c(OC)c(O)c2c(=O)c(O)c(-c3ccccc3)oc2c1OC	10	4	18*	1	-2	-1	30*	-4
CS(=O)(=O)c1ccc(NC(=O)CCN2C(=O)NC3(CCCC3)C2=O)cc1	nt	nt	-3	2	nt	nt	nt	nt
CCOC(=O)[C@H]1[C@H]2COc3ccc(OC)cc3[C@@H]2N2C(=O)c3ccccc3NC(=O)[C@@]12C	nt	nt	0	-1	nt	nt	nt	nt
COc1ccc(C(=O)N/N=C/c2ccc3cccc(O)c3n2)cc1	-1	8	20*	-4	0	0	5	2
Cc1cc(C)nc(SCc2ccc(C(=O)N/N=C/c3cccc(O)c3O)cc2)n1	-2	15*	25*	2	-6	0	28*	0
Cc1ccc(S(=O)(=O)N2[C@@H](c3ccc(Cl)cc3)C(C(=O)O)=CC[C@H]2c2ccc(Cl)c(Cl)c2)cc1	nt	nt	21*	3	nt	nt	16*	3
COc1cc([N+](=O)[O-])cc(/C=N/NC(=O)C(O)(c2ccccc2)c2ccccc2)c1O	nt	nt	20*	-1	nt	nt	14	-3
Cc1cccc(N(Cc2ccccc2)C(=O)CN2C(=O)NC3(CCCCC3C)C2=O)c1 (stereo unspecified)	nt	nt	1	3	nt	nt	nt	nt
COc1ccc(/C(C)=N\NC(=O)CSc2nnc(C)s2)cc1	1	3	19*	-1	-6	-1	-3	-2
Oc1c(C(c2ccc(Cl)cc2)N2CCCC2)cc(Cl)c2cccnc12 (stereo unspecified)	1	4	25*	5	-11	0	22*	-2
O=C(COc1ccc(-c2ccccc2)cc1)N/N=C/c1ccccc1Br	-11	-3	18*	6	-5	0	3	-1
CCCCNC(=S)Nc1ccccc1Cc1ccccc1	-4	-9	5	2	-7	0	nt	nt
SMILES	PKD1 inh	p97 ATPase inh	PP1 counter	PP5 primary	RBBP9 inhibitor	Hsp70 activator	PP1 confirm	PP5 inh counter
COc1cccc(/C=C/C(=O)OCC(=O)c2ccc3c(c2)NC(=O)CO3)c1	nt	nt	33*	1	nt	nt	28*	-3
O=C(CSc1nnc(C2CC2)n1CC1CCCO1)Nc1ccc(Cl)cc1 (stereo unspecified)	nt	nt	-3	2	nt	nt	nt	nt
O=C(CSc1nc2ccccc2c2nc3ccccc3n12)NCc1ccco1	-10	4	31*	1	-17	0	20*	0
COc1cccc(=O)c2c(C)n(CC(=O)c3ccccc3)c(C)c12	-9	8	23*	1	-5	0	0	-4
Cc1nn(-c2ccccn2)c2c1C(c1ccccc1Cl)C1=C(N2)c2ccccc2C1=O (stereo unspecified)	7	3	4	-1	-5	0	nt	nt
CCCCN(C)S(=O)(=O)c1ccc(C(=O)Nc2nnc(-c3cccs3)o2)cc1	-14	2	33*	5	-1	0	20*	0
O=C(CCN1C(=O)/C(=C/c2ccc(F)cc2)SC1=S)Nc1cc([N+](=O)[O-])ccc1O	nt	nt	0	0	nt	nt	nt	nt
Cc1ccc(C(=O)NN2CCOCC2)cc1	-6	3	1	-1	-4	0	nt	nt
O=c1[nH]c(NC2CCCCC2)c([N+](=O)[O-])c(=O)[nH]1	10	1	-2	0	-8	0	nt	nt
O=C(Oc1c(Cl)cc(Cl)c2cccnc12)N1CCCCC1	3	-6	-5	-2	-2	0	nt	nt
Cc1ccc(CN2C(=O)C(CC(C)C)Nc3ncnc(N4CCN(c5ccccn5)CC4)c32)cc1 (stereo unspecified)	nt	nt	7	2	nt	nt	nt	nt
CN(CC(=O)Nc1ccc(F)cc1)C(=O)c1cc(-c2ccco2)nc2ccccc12	nt	nt	4	0	nt	nt	nt	nt
CC(/C=C1\SC(=S)N(CCC(=O)Nc2cccc(C(=O)O)c2)C1=O)=C\c1ccccc1	nt	nt	23*	0	nt	nt	16*	3
COC(CNC(=O)c1ccc(CS(=O)(=O)c2ccc(Br)cc2)o1)OC	nt	nt	8	2	nt	nt	nt	nt
CCOC(=O)C1CCN(C(=O)C2CCN(C(=O)c3ccc([N+](=O)[O-])cc3)CC2)CC1	nt	nt	-5	-3	nt	nt	nt	nt
Cc1ccc(C(=O)CSc2nnc(CNc3ccc(C)cc3C)n2Cc2ccco2)cc1	-6	2	10	7	-13	0	nt	nt
S=c1[nH]nc(-c2cc(-c3ccccc3)n[nH]2)n1/N=C/c1c(Cl)cccc1Cl	nt	-1	18*	9.6*	-4	nt	27*	-2
CCCn1c(=O)c(C(=O)OCC)c(O)c2cc(Br)ccc21	-1	2	4	4	-6	0	nt	nt
